Measured values from PMC6953265 (Molecular imaging and biology, 2019).
pIC50: −log10 of the molar value. Where “and” joins values, the source holds several entries; their conditions need not be identical. Equal entries are not always repeated. Where two headings read alike, the source gives them in different places.

Legend:
TSPO [1] = biological target: T1, TSPO (Rattus norvegicus, UniProt P16257); assay type: binding; conditions: C6 glioma cell lysate; for pIC50: read-out: TSPO binding affinity (IC50), competition with [^3H]PK 11195 (0.6 nM), 2 h at 25 °C
In short: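 C6 cells PBS-washed, then freeze-thawed three times in lysis buffer (5.0 mM HEPES, mannitol, sucrose, benzamidine, MgCl2, pH 7.4); lysate 0.5 mg/ml. Lysate incubated with [3H]PK 11195 (final 0.6 nM) and test compound (10−5 to 10−14 M), 2 h, 25 °C. Rapid filtration onto polyethylenimine-presoaked filters, scintillation counting. IC50 fitted in triplicate; fold values are IC50 ratios.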

C6 glioma = assay: In vivo uptake of [^18F]VUIIS1018A, 60-min dynamic PET in C6 glioma-bearing rats; set-up: species or system rat
In short: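 Male Wistar rats, 1.0 × 10^5 C6 glioma cells implanted stereotactically in right hemisphere 2 weeks before imaging; tumours confirmed by T2-weighted MRI at 4.7T. Venous and arterial catheters placed. 18F-labelled tracer 1.1 ± 0.3 mCi given via jugular catheter in microPET; 60-min listmode dynamic scan (32 frames), CT attenuation correction, 2D OSEM reconstruction. Tumour and contralateral brain VOIs gave time-activity curves.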

TSPO [2] = biological target: T1, TSPO; assay type: in vivo; conditions: blocking with [^19F]VUIIS1018A 10 mg/kg 5 min before tracer
In short: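 C6 glioma-bearing male Wistar rats, catheterised venous and arterial. Unlabelled (19F) analogue of tracer, 10 mg/kg, given 5 min before 18F tracer (1.1 ± 0.3 mCi, jugular catheter), then 60-min dynamic microPET with CT attenuation correction. Time-activity curves from tumour and contralateral brain VOIs. BPND maps by SRTM2, normal cerebrum as reference tissue. n = 3.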

TSPO [3] = biological target: T1, TSPO; assay: Compartmental modeling of dynamic PET data; assay type: in vivo; conditions: for K1/k2 / VT / k3/k4 (BPND): mean ± SEM, n = 7; for VT ratio between tumor and normal brain: from VT values of Table 1
TSPO [4] = biological target: T1, TSPO; conditions: mean ± SEM, n = 5, cited from earlier work
TSPO [5] = biological target: T1, TSPO; conditions: earlier study; cited from earlier work

CCCCc1cc(C)nc2c(CC(=O)N(CC)CC)c(-c3ccc(OCC[18F])cc3)nn12 [[^18F]VUIIS1018A, 2-(7-Butyl-2-(4-(2-[^18F]Fluoroethoxy)phenyl)-5-Methylpyrazolo[1,5-a] Pyrimidin-3-yl)-N,N-Diethylacetamide]
fold enhancement in binding affinity compared with DPA-714 (TSPO [1]; ratio of IC50 values): approximately 700 fold
fold enhancement in binding affinity compared with DPA-714 (TSPO [1]; ratio of IC50 values, listed as [^18 F]VUIIS1018A): 700 fold
accumulation in C6 gliomas (C6 glioma): robust accumulation
accumulation in normal brain (C6 glioma): negligible accumulation
circulating plasma radioactivity compared with the unblocked scenario (TSPO [2]): significantly elevated
effect of blocking dose on accumulation in the normal brain (TSPO [2]): insignificant effect
overall reduction in tumor PET signal (TSPO [2]; mean ± SD, n = 3): 48.3 ± 2.8%
K1/k2 (TSPO [3]; Brain): 0.311 ± 0.036
VT (TSPO [3]; Brain): 1.214 ± 0.190
k3/k4 (BPND) (TSPO [3]; Brain): 2.91 and 2.913 ± 0.456
K1/k2 (TSPO [3]; Tumor): 0.532 ± 0.130
VT (TSPO [3]; Tumor): 11.036 ± 3.731
k3/k4 (BPND) (TSPO [3]; Tumor): 23.10 and 23.097 ± 4.757
VT ratio between tumor and normal brain (TSPO [3]): 9.1
fold higher k3/k4 in tumor compared with healthy brain (TSPO [3]; from k3/k4 values of Table 1): 8 fold

CCc1cc(CC)n2nc(-c3ccc(OCC[18F])cc3)c(CC(=O)N(CC)CC)c2n1 [[^18F]VUIIS1008, 2-(5,7-Diethyl-2-(4-(2-[^18?F]fluoroethoxy)phenyl)pyrazolo[1,5-a]pyrimidin-3-yl)-N,N-diethylacetamide]
VT ratio between tumor and normal brain (TSPO [3]): 6.0
K1/k2 (TSPO [4]; Brain): 0.855 ± 0.325
VT (TSPO [4]; Brain): 4.210 ± 1.612
k3/k4 (BPND) (TSPO [4]; Brain): 4.435 ± 1.387
k3/k4 (BPND) (TSPO [4]; Brain, listed as [^18 F]VUIIS1008): 4.43
K1/k2 (TSPO [4]; Tumor): 1.902 ± 0.816
VT (TSPO [4]; Tumor): 25.224 ± 10.035
k3/k4 (BPND) (TSPO [4]; Tumor): 12.63 and 12.634 ± 1.406

CCc1cc(CC)n2nc(-c3ccc(OCCF)cc3)c(CC(=O)N(CC)CC)c2n1 [VUIIS1008, 2-(5,7-diethyl-2-(4-(2-fluoroethoxy)phenyl)pyrazolo[1,5-a]pyrimidin-3-yl)-N,N-diethylacetamide]
fold enhancement in binding affinity compared to DPA-714 (TSPO [5]): 36 fold

CCCCc1cc(C)n2nc(-c3ccc(OCCF)cc3)c(CC(=O)N(CC)CC)c2n1 [VUIIS1018B]
fold lower binding affinity than VUIIS1018A (TSPO [1]; ratio of IC50 values): 6000 fold
pIC50 (TSPO [1]): 7.00

CCCCc1cc(C)nc2c(CC(=O)N(CC)CC)c(-c3ccc(OCCF)cc3)nn12 [VUIIS1018A]
fold enhancement in binding affinity compared with DPA-714 (TSPO [1]; ratio of IC50 values): ~700 fold
fold enhancement in binding affinity compared with VUIIS1008 (TSPO [1]; ratio of IC50 values): 20 fold
pIC50 (TSPO [1]): 10.79
